This is an account of results in ChEMBL document CHEMBL1212842, “Substrate specificity and inhibitory study of human airway trypsin-like protease” (Bioorg Med Chem, 2010).

The species entered for series [1] is Homo sapiens. Put plainly: Activity at human tryptase by FRET assay.
For series [2], the species on record is Homo sapiens. Put plainly: Ratio of Kcat to Km for human tryptase by FRET assay.
The species entered for series [3] is Bos taurus. Put plainly: Activity at bovine trypsin by FRET assay.
The species named for series [4] is Bos taurus. Put plainly: Ratio of Kcat to Km for bovine trypsin by FRET assay.
For series [5], the target named is T1, Transmembrane protease serine 11D (Homo sapiens, UniProt O60235).
T1 sequence (O60235 whole entry): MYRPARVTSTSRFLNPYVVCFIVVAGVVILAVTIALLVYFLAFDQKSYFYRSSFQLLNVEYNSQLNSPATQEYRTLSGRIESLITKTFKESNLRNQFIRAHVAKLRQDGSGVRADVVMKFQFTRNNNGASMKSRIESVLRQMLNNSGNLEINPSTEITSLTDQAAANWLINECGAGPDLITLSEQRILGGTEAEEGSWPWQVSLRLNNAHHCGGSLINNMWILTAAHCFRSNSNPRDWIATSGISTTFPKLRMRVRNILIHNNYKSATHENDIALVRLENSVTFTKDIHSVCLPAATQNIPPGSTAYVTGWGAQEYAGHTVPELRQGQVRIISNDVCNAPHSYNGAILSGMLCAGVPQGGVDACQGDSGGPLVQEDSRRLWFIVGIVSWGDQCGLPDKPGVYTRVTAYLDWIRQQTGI
The series can be described thus: Inhibition of human HAT by FRET assay. The essentials: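 Inhibitor at increasing concentrations (0–100 nM) was preincubated for 60 min with enzyme (20 nM) in Tris-HCl, pH 7.8. Chromogenic substrate (1.8–100 µM) was then added and absorbance was followed over time. For HAT, the substrate was an ABZ/ANB-labelled tetrapeptide. Ki was calculated from the initial velocities of hydrolysis.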

Series [6] concerns the target T2, Suppressor of tumorigenicity 14 protein (Homo sapiens, UniProt Q9Y5Y6).
T2 sequence (Q9Y5Y6 whole entry): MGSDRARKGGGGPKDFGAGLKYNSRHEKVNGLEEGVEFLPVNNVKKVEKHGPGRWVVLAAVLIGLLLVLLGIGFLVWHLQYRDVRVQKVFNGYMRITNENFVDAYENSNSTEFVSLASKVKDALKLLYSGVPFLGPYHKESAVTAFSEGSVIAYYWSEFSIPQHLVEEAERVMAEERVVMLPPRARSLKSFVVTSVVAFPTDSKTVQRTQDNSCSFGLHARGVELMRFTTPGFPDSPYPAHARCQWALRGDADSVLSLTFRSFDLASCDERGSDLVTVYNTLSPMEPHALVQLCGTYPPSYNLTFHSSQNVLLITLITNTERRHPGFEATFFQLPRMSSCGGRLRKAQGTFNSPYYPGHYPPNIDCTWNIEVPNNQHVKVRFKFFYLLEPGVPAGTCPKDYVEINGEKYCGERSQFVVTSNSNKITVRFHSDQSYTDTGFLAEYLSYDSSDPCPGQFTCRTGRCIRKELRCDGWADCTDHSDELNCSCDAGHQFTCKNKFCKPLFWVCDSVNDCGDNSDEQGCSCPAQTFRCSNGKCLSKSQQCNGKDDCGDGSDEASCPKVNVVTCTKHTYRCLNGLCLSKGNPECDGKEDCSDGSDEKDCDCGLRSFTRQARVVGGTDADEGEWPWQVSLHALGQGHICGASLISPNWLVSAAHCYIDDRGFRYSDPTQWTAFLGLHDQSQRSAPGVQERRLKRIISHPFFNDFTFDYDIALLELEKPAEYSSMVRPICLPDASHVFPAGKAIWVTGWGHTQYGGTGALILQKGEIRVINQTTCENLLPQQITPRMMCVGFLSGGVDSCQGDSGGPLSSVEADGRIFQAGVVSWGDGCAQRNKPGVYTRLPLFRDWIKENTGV
Put plainly: Inhibition of human matriptase by FRET assay.

Series [7] is described as follows: Inhibition of human tryptase by FRET assay.
Series [8] can be described thus: Inhibition of bovine trypsin by FRET assay. Details: species or system Bos taurus.
Substrate in series [9]: Cc1cc(=O)oc2cc(NC(=O)[C@H](CCCNC(=N)N)NC(=O)[C@H](CO)NC(=O)[C@H](Cc3ccccc3)NC(=O)OC(C)(C)C)ccc12
Put plainly: (§1) Activity at human matriptase by FRET assay.

Substrate in series [10]: N=C(N)NCCC[C@H](NC(=O)c1ccccc1N)C(=O)N[C@@H](CCC(N)=O)C(=O)N[C@@H](CC(=O)O)C(=O)N[C@@H](CCCCN)C(=O)Nc1ccc([N+](=O)[O-])c(C(N)=O)c1
The series is described as §1.

Substrate in series [11]: N=C(N)NCCC[C@H](NC(=O)c1ccccc1N)C(=O)N[C@@H](CCC(N)=O)C(=O)N[C@@H](CC(=O)O)C(=O)N[C@@H](CCCNC(=N)N)C(=O)Nc1ccc([N+](=O)[O-])c(C(N)=O)c1
The description is as §1.

Substrate in series [12]: Cc1cc(=O)oc2cc(NC(=O)[C@H](CCCNC(=N)N)NC(=O)[C@H](CO)NC(=O)[C@H](Cc3ccccc3)NC(=O)OC(C)(C)C)ccc12
The series can be described thus: (§2) Ratio of Kcat to Km for human matriptase by FRET assay.

Substrate in series [13]: N=C(N)NCCC[C@H](NC(=O)c1ccccc1N)C(=O)N[C@@H](CCC(N)=O)C(=O)N[C@@H](CC(=O)O)C(=O)N[C@@H](CCCCN)C(=O)Nc1ccc([N+](=O)[O-])c(C(N)=O)c1
The series is described as §2.

Substrate in series [14]: N=C(N)NCCC[C@H](NC(=O)c1ccccc1N)C(=O)N[C@@H](CCC(N)=O)C(=O)N[C@@H](CC(=O)O)C(=O)N[C@@H](CCCNC(=N)N)C(=O)Nc1ccc([N+](=O)[O-])c(C(N)=O)c1
The series is described as §2.

Substrate in series [15]: Cc1cc(=O)oc2cc(NC(=O)[C@H](CCCNC(=N)N)NC(=O)[C@H](CO)NC(=O)[C@H](Cc3ccccc3)NC(=O)OC(C)(C)C)ccc12
The series can be described thus: (§3) Activity at human HAT by FRET assay.

Substrate in series [16]: N=C(N)NCCC[C@H](NC(=O)c1ccccc1N)C(=O)N[C@@H](CCC(N)=O)C(=O)N[C@@H](CC(=O)O)C(=O)N[C@@H](CCCCN)C(=O)Nc1ccc([N+](=O)[O-])c(C(N)=O)c1
The description is as §3.

Substrate in series [17]: N=C(N)NCCC[C@H](NC(=O)c1ccccc1N)C(=O)N[C@@H](CCC(N)=O)C(=O)N[C@@H](CC(=O)O)C(=O)N[C@@H](CCCNC(=N)N)C(=O)Nc1ccc([N+](=O)[O-])c(C(N)=O)c1
The description is as §3.

Substrate in series [18]: Cc1cc(=O)oc2cc(NC(=O)[C@H](CCCNC(=N)N)NC(=O)[C@H](CO)NC(=O)[C@H](Cc3ccccc3)NC(=O)OC(C)(C)C)ccc12
The series can be described thus: (§4) Ratio of Kcat to Km for human HAT by FRET assay.

Substrate in series [19]: N=C(N)NCCC[C@H](NC(=O)c1ccccc1N)C(=O)N[C@@H](CCC(N)=O)C(=O)N[C@@H](CC(=O)O)C(=O)N[C@@H](CCCCN)C(=O)Nc1ccc([N+](=O)[O-])c(C(N)=O)c1
Described as §4.

Substrate in series [20]: N=C(N)NCCC[C@H](NC(=O)c1ccccc1N)C(=O)N[C@@H](CCC(N)=O)C(=O)N[C@@H](CC(=O)O)C(=O)N[C@@H](CCCNC(=N)N)C(=O)Nc1ccc([N+](=O)[O-])c(C(N)=O)c1
The description is as §4.

Where a SMILES comes first, the peptide text is derived from it. [ ]: non-standard residue; d: D form. The star is where a group is joined. NH(3-CONH2-4-NO2-Ph) = NC(=O)c1cc(N*)ccc1[N+](=O)[O-]; AMC = Cc1cc(=O)oc2cc(N*)ccc12; 2Abz = Nc1ccccc1C(=O)O; Boc = CC(C)(C)OC(=O)*

Take `Cc1cc(=O)oc2cc(NC(=O)[C@H](CCCNC(=N)N)NC(=O)[C@H](CO)NC(=O)[C@H](Cc3ccccc3)NC(=O)OC(C)(C)C)ccc12` (Boc-Phe-Ser-Arg-{AMC}): the Km in the series listed under Homo sapiens [1] worked out at 19.4 µM; in the series filed under Bos taurus [3], 16.5 µM. Besides, the kcat in the series filed under Homo sapiens [1] worked out at 53.6 ×10⁻¹ /s; in the series filed under Bos taurus [3] it was 72.3 ×10⁻¹ /s. Besides, the values for the kcat/Km in the series listed under Homo sapiens [2] and in the series filed under Bos taurus [4] were 276 ×10³ /M/s and 442 ×10³ /M/s, respectively.

Consider `N=C(N)NCCC[C@H](NC(=O)c1ccccc1N)C(=O)N[C@@H](CCC(N)=O)C(=O)N[C@@H](CC(=O)O)C(=O)N[C@@H](CCCNC(=N)N)C(=O)Nc1ccc([N+](=O)[O-])c(C(N)=O)c1` (H-[2Abz]RQDR-{NH(3-CONH2-4-NO2-Ph)}), for which the figures for the Km in the series listed under Homo sapiens [1] and in the series listed under Bos taurus [3] were 155 µM and 1120 µM, respectively. Further, the kcat in the series listed under Homo sapiens [1] is 42.2 ×10⁻¹ /s; in the series listed under Bos taurus [3], 1.4 ×10⁻¹ /s. Besides, the kcat/Km was 27.4 ×10³ /M/s in the series filed under Homo sapiens [2] and 0.2 ×10³ /M/s in the series filed under Bos taurus [4].

As to `N=C(N)NCCC[C@H](NC(=O)c1ccccc1N)C(=O)N[C@@H](CCC(N)=O)C(=O)N[C@@H](CC(=O)O)C(=O)N[C@@H](CCCCN)C(=O)Nc1ccc([N+](=O)[O-])c(C(N)=O)c1` (H-[2Abz]RQDK-{NH(3-CONH2-4-NO2-Ph)}), the Michaelis-Menten constant (Km) in the series filed under Homo sapiens [1] was found to be 269 µM; in the series filed under Bos taurus [3], 1840 µM. The kcat in the series filed under Homo sapiens [1] is 11.8 ×10⁻¹ /s; in the series listed under Bos taurus [3] it was 0.8 ×10⁻¹ /s. Also, the kcat/Km is 6.7 ×10³ /M/s in the series listed under Homo sapiens [2] and 0.1 ×10³ /M/s in the series listed under Bos taurus [4].

Turning to `N=C(N)NCCC[C@H](NC(=O)[C@H](CC(=O)O)NC(=O)[C@H](CCC(N)=O)NC(=O)[C@H](CCCNC(=N)N)NC(=O)c1ccccc1N)C(=O)O` (H-[2Abz]RQDR-OH), the inhibition constant (Ki) in series [5] was determined as 54.3 nM; in series [6] it was 973 nM; in series [7], 2130 nM; in series [8], 3.93 µM.

B1: Suppressor of tumorigenicity 14 protein (Homo sapiens), Q9Y5Y6 (protein)
chain: MGSDRARKGGGGPKDFGAGLKYNSRHEKVNGLEEGVEFLPVNNVKKVEKHGPGRWVVLAAVLIGLLLVLLGIGFLVWHLQYRDVRVQKVFNGYMRITNENFVDAYENSNSTEFVSLASKVKDALKLLYSGVPFLGPYHKESAVTAFSEGSVIAYYWSEFSIPQHLVEEAERVMAEERVVMLPPRARSLKSFVVTSVVAFPTDSKTVQRTQDNSCSFGLHARGVELMRFTTPGFPDSPYPAHARCQWALRGDADSVLSLTFRSFDLASCDERGSDLVTVYNTLSPMEPHALVQLCGTYPPSYNLTFHSSQNVLLITLITNTERRHPGFEATFFQLPRMSSCGGRLRKAQGTFNSPYYPGHYPPNIDCTWNIEVPNNQHVKVRFKFFYLLEPGVPAGTCPKDYVEINGEKYCGERSQFVVTSNSNKITVRFHSDQSYTDTGFLAEYLSYDSSDPCPGQFTCRTGRCIRKELRCDGWADCTDHSDELNCSCDAGHQFTCKNKFCKPLFWVCDSVNDCGDNSDEQGCSCPAQTFRCSNGKCLSKSQQCNGKDDCGDGSDEASCPKVNVVTCTKHTYRCLNGLCLSKGNPECDGKEDCSDGSDEKDCDCGLRSFTRQARVVGGTDADEGEWPWQVSLHALGQGHICGASLISPNWLVSAAHCYIDDRGFRYSDPTQWTAFLGLHDQSQRSAPGVQERRLKRIISHPFFNDFTFDYDIALLELEKPAEYSSMVRPICLPDASHVFPAGKAIWVTGWGHTQYGGTGALILQKGEIRVINQTTCENLLPQQITPRMMCVGFLSGGVDSCQGDSGGPLSSVEADGRIFQAGVVSWGDGCAQRNKPGVYTRLPLFRDWIKENTGV
As to B1, the Michaelis-Menten constant (Km) was found to be 12.1 µM in series [9], 70.6 µM in series [10] and 68.5 µM in [11]. Also, the kcat is 42.8 ×10⁻¹ /s in series [9], 16.3 ×10⁻¹ /s in series [10] and 67.4 ×10⁻¹ /s in [11]. The kcat/Km in series [12] came to 356 ×10³ /M/s; in series [13] it was 23.1 ×10³ /M/s; in [14] it was 98.4 ×10³ /M/s.

B2: Transmembrane protease serine 11D (Homo sapiens), O60235 (protein)
chain: MYRPARVTSTSRFLNPYVVCFIVVAGVVILAVTIALLVYFLAFDQKSYFYRSSFQLLNVEYNSQLNSPATQEYRTLSGRIESLITKTFKESNLRNQFIRAHVAKLRQDGSGVRADVVMKFQFTRNNNGASMKSRIESVLRQMLNNSGNLEINPSTEITSLTDQAAANWLINECGAGPDLITLSEQRILGGTEAEEGSWPWQVSLRLNNAHHCGGSLINNMWILTAAHCFRSNSNPRDWIATSGISTTFPKLRMRVRNILIHNNYKSATHENDIALVRLENSVTFTKDIHSVCLPAATQNIPPGSTAYVTGWGAQEYAGHTVPELRQGQVRIISNDVCNAPHSYNGAILSGMLCAGVPQGGVDACQGDSGGPLVQEDSRRLWFIVGIVSWGDQCGLPDKPGVYTRVTAYLDWIRQQTGI
As to B2, the Km in series [15] was 43.6 µM; in [16], 12.3 µM; in [17] it was 25.4 µM. Further, the kcat in [15] was 25.4 ×10⁻¹ /s; in [16] it was 24.1 ×10⁻¹ /s; in [17], 115 ×10⁻¹ /s. Also, the kcat/Km is 58.2 ×10³ /M/s in series [18], 195 ×10³ /M/s in [19] and 454 ×10³ /M/s in series [20].

For orientation: Km means the concentration of substrate that gives half-maximal velocity. Broadly, the Ki is a measure of affinity in units of concentration, obtained from inhibition or displacement.
